# Test results reported in the M2OR odorant receptor database.
# Target: T1, OR52D1 (Homo sapiens) (UniProt Q9H346)
# T1 sequence (whole entry): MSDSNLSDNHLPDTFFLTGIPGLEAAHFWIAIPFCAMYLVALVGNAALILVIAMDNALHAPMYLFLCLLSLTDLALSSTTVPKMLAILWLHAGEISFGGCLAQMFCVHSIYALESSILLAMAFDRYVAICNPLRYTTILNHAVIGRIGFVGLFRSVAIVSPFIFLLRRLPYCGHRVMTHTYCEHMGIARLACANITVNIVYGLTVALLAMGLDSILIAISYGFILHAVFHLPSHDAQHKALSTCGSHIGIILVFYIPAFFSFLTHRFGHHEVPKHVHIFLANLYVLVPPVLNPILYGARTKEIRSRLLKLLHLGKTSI
# Conditions: stereoisomer not certain
# Procedure, shortened: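 Each entry records the cell line, G-protein, co-transfected protein and tags used. Methods varied with the source, often transient luciferase assays in mammalian cell lines. A receptor–molecule pair is called responsive (active) if the original authors judged its signal statistically different from baseline and non-responsive (inactive) otherwise.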
row,SMILES,odorant receptor agonist call
1,C=CCc1ccc2c(c1)OCO2,inactive
2,CC(=O)CCc1ccc2c(c1)OCO2,inactive
3,C=CCc1ccc(OC)cc1,active
4,O=CC=Cc1ccccc1,active
5,CC(C=O)Cc1ccc2c(c1)OCO2 (stereo not given),active
6,c1ccncc1,inactive
7,Cc1c([N+](=O)[O-])c(C)c([N+](=O)[O-])c(C(C)(C)C)c1[N+](=O)[O-],inactive
8,C=CCOC(=O)Cc1ccccc1,inactive
9,COc1ccc(C=O)cc1,active
10,O=Cc1ccccc1,active
